From ChEMBL document CHEMBL1124174, “Substituted benzamides. 1. Potential nondopaminergic antagonists of chemotherapy-induced nausea and emesis” (J Med Chem, 1988)
Values joined by “and” are separate entries in the source; they are usually repeats but may differ in a detail not shown here. Equal entries are not always repeated.

Key:
D(2) dopamine receptor = D(2) dopamine receptor (Rattus norvegicus, UniProt P61169); test: In vitro antagonistic activity against Dopamine receptor D2 was evaluated for the inhibition of [3H]spiperone binding
Outline: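 Rat striatal membranes were prepared by differential centrifugation in 50 mM Tris pH 7.4 at 4 °C. Membrane protein (10 mg) was incubated 15 min at 37 °C with 0.1 nM [3H]spiperone and varying competitor concentrations. Buffer: 50 mM Tris HCl pH 7.5, 0.1% ascorbic acid, pargyline, 120 mM NaCl, 5 mM KCl, 2 mM CaCl2, 1 mM MgCl2. (+)-Butaclamol defined nonspecific binding. Bound ligand was collected by filtration and scintillation counted. IC50 by log-logit regression.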

[1] = biological target: D(2) dopamine receptor (Rattus norvegicus) (UniProt P61169); test: In vivo antagonism activity against D2 receptor was measured as stereotypy in rat when administered subcutaneously; assay type: functional, organism-based
Outline: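 Male Long Evans rats (275 g) were dosed sc in dilute aqueous HCl (pH 4.5-5.5) 30 min before apomorphine (1 mg/kg sc).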

Mustela putorius furo [2] = test: In vivo antagonism of cisplatin-induced emesis in ferret measured as percentage protection for twice the dose of 3 mg/kg and in 3 ferrets; assay type: functional
Outline: (§1)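 Nonfasted castrated male Fitch ferrets (1–1.5 kg) had jugular catheters implanted ≥48 h earlier under anesthesia. Compounds or saline were given iv twice, 5 min before and 90 min after cisplatin (12 mg/kg iv; 12 mg/mL in warm 0.9% saline). Emesis was observed up to 4 h; events within 1 min counted as one episode. Results were given as mean emetic episodes and % protection versus a pooled historical/concurrent control. t test versus saline.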

[3] = biological target: D(2) dopamine receptor (Rattus norvegicus) (UniProt P61169); test: In vivo antagonistic activity against dopamine D2 receptor was measured as catalepsy in rat when administered subcutaneously; assay type: functional, organism-based
Outline: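 Male Long Evans rats (275 g) received graded sc doses in dilute aqueous HCl (pH 4.5-5.5). They were observed 180 min for catalepsy, scored when the animal stayed stationary ≥15 s on a four-cork template.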

Mustela putorius furo [4] = test: In vivo antagonism of cisplatin-induced emesis in ferret measured as emetic episodes, twice the dose of 3 mg/kg and in 3 ferrets; assay type: functional; outline: as §1
[5] = biological target: D(2) dopamine receptor (Canis lupus familiaris) (UniProt Q9GJU1); test: In vivo antagonism activity against dopamine D2 receptor was measured as emesis in dog when administered subcutaneously; assay type: functional, organism-based
Canis familiaris [6] = test: In vivo antagonism of cisplatin-induced emesis in dog measured as percentage protection for twice the dose of 3 mg/kg in 2 dogs; assay type: functional, Canis lupus familiaris
Outline: (§2)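 Nonfasted mature male or female beagles were dosed sc twice, 30 min before and 120 min after cisplatin (3 mg/kg iv; 3 mg/mL in warm 0.9% saline, used immediately). Emesis was observed up to 5 h; events within 2 min counted as one episode. Results were given as mean emetic episodes and % protection versus a dynamic control (historical and concurrent saline means pooled). t test versus saline.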

Canis familiaris [7] = test: In vivo antagonism of cisplatin-induced emesis in dog measured as emetic episodes, twice the dose of 3 mg/kg in 2 dogs; assay type: functional, Canis lupus familiaris; outline: as §2
Canis familiaris [8] = test: In vivo antagonism of cisplatin-induced emesis in dog measured as percentage protection for twice the dose of 6 mg/kg in 2 dogs; assay type: functional, Canis lupus familiaris; outline: as §2
Canis familiaris [9] = test: In vivo antagonism of cisplatin-induced emesis in dog measured as emetic episodes, twice the dose of 6 mg/kg in 2 dogs; assay type: functional, Canis lupus familiaris; outline: as §2
Canis familiaris [10] = test: In vivo antagonism of cisplatin-induced emesis in dog measured as percentage protection for twice the dose of 1 mg/kg in 2 dogs; assay type: functional, Canis lupus familiaris; outline: as §2
Mustela putorius furo [11] = test: In vivo antagonism of cisplatin-induced emesis in ferret measured as percentage protection for twice the dose of 1 mg/kg and in 3 ferrets; assay type: functional; outline: as §1
Canis familiaris [12] = test: In vivo antagonism of cisplatin-induced emesis in dog measured as emetic episodes, twice the dose of 1 mg/kg in 2 dogs; assay type: functional, Canis lupus familiaris; outline: as §2
Mustela putorius furo [13] = test: In vivo antagonism of cisplatin-induced emesis in ferret measured as emetic episodes, twice the dose of 1 mg/kg and in 3 ferrets; assay type: functional; outline: as §1
Mustela putorius furo [14] = test: In vivo antagonism of cisplatin-induced emesis in ferret measured as percentage protection for twice the dose of 0.3 mg/kg and in 3 ferrets; assay type: functional; outline: as §1
Mustela putorius furo [15] = test: In vivo antagonism of cisplatin-induced emesis in ferret measured as emetic episodes, twice the dose of 0.3 mg/kg and in 3 ferrets; assay type: functional; outline: as §1
Canis familiaris [16] = test: In vivo antagonism of cisplatin-induced emesis in dog measured as percentage protection for twice the dose of 0.3 mg/kg in 2 dogs; assay type: functional, Canis lupus familiaris; outline: as §2
Canis familiaris [17] = test: In vivo antagonism of cisplatin-induced emesis in dog measured as emetic episodes, twice the dose of 0.3 mg/kg in 2 dogs; assay type: functional, Canis lupus familiaris; outline: as §2

Chain of D(2) dopamine receptor (Rattus norvegicus) (P61169 whole entry): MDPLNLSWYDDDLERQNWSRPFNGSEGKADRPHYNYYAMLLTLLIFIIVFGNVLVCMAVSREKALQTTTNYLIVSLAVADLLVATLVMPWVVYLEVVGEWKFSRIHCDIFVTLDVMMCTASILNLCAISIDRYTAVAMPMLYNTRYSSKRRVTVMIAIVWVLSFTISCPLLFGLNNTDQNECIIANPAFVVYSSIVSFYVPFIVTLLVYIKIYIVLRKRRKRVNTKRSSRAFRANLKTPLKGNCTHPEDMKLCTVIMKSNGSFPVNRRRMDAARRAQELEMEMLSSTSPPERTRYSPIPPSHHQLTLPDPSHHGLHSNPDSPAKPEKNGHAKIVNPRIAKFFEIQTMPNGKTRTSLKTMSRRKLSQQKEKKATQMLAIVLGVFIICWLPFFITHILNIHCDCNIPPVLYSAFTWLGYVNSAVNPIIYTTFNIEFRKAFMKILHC
Chain of D(2) dopamine receptor (P61169 whole entry): as above
Chain of D(2) dopamine receptor (Canis lupus familiaris) (Q9GJU1 whole entry): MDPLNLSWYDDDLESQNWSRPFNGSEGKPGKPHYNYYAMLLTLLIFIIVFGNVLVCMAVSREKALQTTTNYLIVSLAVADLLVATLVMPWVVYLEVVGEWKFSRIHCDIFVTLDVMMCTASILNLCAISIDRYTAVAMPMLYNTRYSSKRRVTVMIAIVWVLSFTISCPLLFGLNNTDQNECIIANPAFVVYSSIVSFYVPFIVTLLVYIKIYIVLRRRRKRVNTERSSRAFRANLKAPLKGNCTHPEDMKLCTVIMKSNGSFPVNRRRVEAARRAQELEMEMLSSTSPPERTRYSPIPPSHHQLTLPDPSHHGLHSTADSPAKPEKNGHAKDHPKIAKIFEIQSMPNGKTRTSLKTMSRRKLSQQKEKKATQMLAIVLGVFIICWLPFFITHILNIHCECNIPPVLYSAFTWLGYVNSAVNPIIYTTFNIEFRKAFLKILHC

## CCN(CC)CCNC(=O)c1cc(Cl)c(N)cc1OCC(=O)c1ccccc1
D(2) dopamine receptor
  IC50: > 1000 nM
[1]
  ED50: > 40 mg/kg
Mustela putorius furo [2]
  Protection: 100%
[3]
  ED50: > 40 mg/kg
Mustela putorius furo [4]
  Emetic episodes: 0
[5]
  ED50: > 3 mg/kg
Canis familiaris [6]
  Protection: 88%
Canis familiaris [7]
  Emetic episodes: 1.5

## C=C(C)COc1cc(N)c(Cl)cc1C(=O)NCCN(CC)CC
D(2) dopamine receptor
  IC50: > 1000 nM
[1]
  ED50: > 40 mg/kg
Mustela putorius furo [2]
  Protection: 70%
[3]
  ED50: > 40 mg/kg
Mustela putorius furo [4]
  Emetic episodes: 2.3
[5]
  ED50: > 3 mg/kg
Canis familiaris [6]
  Protection: 68%
Canis familiaris [7]
  Emetic episodes: 4

## CCN(CC)CCNC(=O)c1cc(Cl)c(N)cc1OC(C)C#N (stereo not given)
D(2) dopamine receptor
  IC50: > 1000 nM
[1]
  ED50: > 40 mg/kg
Mustela putorius furo [2]
  Protection: 63%
[3]
  ED50: > 40 mg/kg
Mustela putorius furo [4]
  Emetic episodes: 2.7
[5]
  ED50: > 3 mg/kg
Canis familiaris [6]
  Protection: 80%
Canis familiaris [7]
  Emetic episodes: 2.5

## CCN(CC)CC/N=C(\NOC)c1cc(Cl)c(N)cc1OC
D(2) dopamine receptor
  IC50: > 1000 nM
[1]
  ED50: > 40 mg/kg
Mustela putorius furo [2]
  Protection: 0%
Canis familiaris [8]
  Protection: 34%
[3]
  ED50: > 40 mg/kg
Mustela putorius furo [4]
  Emetic episodes: 8.3
[5]
  ED50: > 1 mg/kg
Canis familiaris [9]
  Emetic episodes: 8.5

## C=CCCOc1cc(N)c(Cl)cc1C(=O)NCCN(CC)CC
D(2) dopamine receptor
  IC50: > 1000 nM
[1]
  ED50: > 40 mg/kg
Mustela putorius furo [2]
  Protection: 50%
[3]
  ED50: > 40 mg/kg
Mustela putorius furo [4]
  Emetic episodes: 3.7
[5]
  ED50: > 3 mg/kg
Canis familiaris [6]
  Protection: 71%
Canis familiaris [7]
  Emetic episodes: 3.5

## CCCOc1cc(N)c(Cl)cc1C(=O)NCCN(CC)CC
D(2) dopamine receptor
  IC50: > 1000 nM
[1]
  ED50: > 40 mg/kg
Mustela putorius furo [2]
  Protection: 70%
Canis familiaris [8]
  Protection: 40%
[3]
  ED50: > 40 mg/kg
Mustela putorius furo [4]
  Emetic episodes: 2
[5]
  ED50: > 3 mg/kg
Canis familiaris [9]
  Emetic episodes: 8

## C=CCOc1cc(N)c(Cl)cc1C(=O)NCCN(CC)CC
D(2) dopamine receptor
  IC50: > 1000 nM
[1]
  ED50: > 40 mg/kg
Mustela putorius furo [2]
  Protection: 95%
Canis familiaris [10]
  Protection: 72%
Mustela putorius furo [11]
  Protection: 56%
Canis familiaris [12]
  Emetic episodes: 3.5
Canis familiaris [8]
  Protection: 90%
[3]
  ED50: > 40 mg/kg
Mustela putorius furo [4]
  Emetic episodes: 0.3
Mustela putorius furo [13]
  Emetic episodes: 3
Mustela putorius furo [14]
  Protection: 30%
[5]
  ED50: > 1 mg/kg
Canis familiaris [9]
  Emetic episodes: 1
Mustela putorius furo [15]
  Emetic episodes: 4.7

## CCN(CC)CCNC(=O)c1cc(Cl)c(N)cc1OC(C)C(C)O (stereo in doubt; 8h)
D(2) dopamine receptor
  IC50: > 1000 nM
Canis familiaris [16]; 0.3 mg/kg
  Protection: 60%
Mustela putorius furo [2]; 3 mg/kg
  Protection: 95%
Canis familiaris [10]
  Protection: 75%
Mustela putorius furo [11]; 1 mg/kg
  Protection: 68%
Canis familiaris [17]; 0.3 mg/kg
  Emetic episodes: 4.5
Canis familiaris [12]
  Emetic episodes: 3
Mustela putorius furo [4]; 3 mg/kg
  Emetic episodes: 0.3
Mustela putorius furo [13]; 1 mg/kg
  Emetic episodes: 2.3
Mustela putorius furo [14]; 0.3 mg/kg
  Protection: 37%
Mustela putorius furo [15]; 0.3 mg/kg
  Emetic episodes: 4.7

## CCN(CC)CCNC(=O)c1cc(Cl)c(N)cc1OC/C(C)=N/OC
D(2) dopamine receptor
  IC50: > 1000 nM
[1]
  ED50: > 40 mg/kg
Mustela putorius furo [2]
  Protection: 90%
Canis familiaris [8]
  Protection: 71%
[3]
  ED50: > 40 mg/kg
Mustela putorius furo [4]
  Emetic episodes: 0.7
Canis familiaris [9]
  Emetic episodes: 3.5

## CCN(CC)CCNC(=O)c1cc(Cl)c(N)cc1OC1CCCC[C@@H]1OC (stereo not given in full)
D(2) dopamine receptor
  IC50: > 1000 nM
[1]
  ED50: > 40 mg/kg
Mustela putorius furo [2]
  Protection: 91%
Canis familiaris [10]
  Protection: 15%
Mustela putorius furo [11]
  Protection: 69%
Canis familiaris [12]
  Emetic episodes: 10
[3]
  ED50: > 40 mg/kg
Mustela putorius furo [4]
  Emetic episodes: 0.7
Mustela putorius furo [13]
  Emetic episodes: 2.3
Mustela putorius furo [14]
  Protection: 42%
[5]
  ED50: > 3 mg/kg
Mustela putorius furo [15]
  Emetic episodes: 4.3

## CCN(CC)CCNC(=O)c1cc(Cl)c(N)cc1OC[C@@H](C)O (stereo in doubt; 8f)
D(2) dopamine receptor
  IC50: > 1000 nM
Canis familiaris [10]; 1 mg/kg
  Protection: 100%
Mustela putorius furo [11]; 1 mg/kg
  Protection: 22%
Canis familiaris [17]; 0.3 mg/kg
  Emetic episodes: 2
Canis familiaris [12]; 1 mg/kg
  Emetic episodes: 0
Mustela putorius furo [13]; 1 mg/kg
  Emetic episodes: 5.7
Mustela putorius furo [14]
  Protection: 0%
Mustela putorius furo [15]
  Emetic episodes: 8

## CCN(CC)CCN1C(=O)c2cc(Cl)c(N)cc2OC(C)=C1C
D(2) dopamine receptor
  IC50: > 1000 nM
Canis familiaris [16]
  Protection: 37%
[1]
  ED50: > 40 mg/kg
Canis familiaris [17]
  Emetic episodes: 7.5
[3]
  ED50: > 40 mg/kg
Mustela putorius furo [14]; 0.3 mg/kg
  Protection: 95% and 67%
[5]
  ED50: > 3 mg/kg

## CCC(=O)COc1cc(N)c(Cl)cc1C(=O)NCCN(CC)CC
D(2) dopamine receptor
  IC50: > 1000 nM
[1]
  ED50: > 40 mg/kg
Mustela putorius furo [2]
  Protection: 90%
Canis familiaris [10]
  Protection: 100%
Canis familiaris [17]
  Emetic episodes: 3
Canis familiaris [12]
  Emetic episodes: 0
[3]
  ED50: > 40 mg/kg
Mustela putorius furo [4]
  Emetic episodes: 0.7
Mustela putorius furo [14]
  Protection: 0%
[5]
  ED50: > 3 mg/kg
Mustela putorius furo [15]
  Emetic episodes: 7.3

## CCN(CC)CCNC(=O)c1cc(Cl)c(N)cc1OC1CCCCC1=O (stereo not given)
D(2) dopamine receptor
  IC50: > 1000 nM
Canis familiaris [16]
  Protection: 88%
[1]
  ED50: > 40 mg/kg
Mustela putorius furo [2]
  Protection: 100%
Canis familiaris [10]
  Protection: 100%
Canis familiaris [17]
  Emetic episodes: 1.5
Canis familiaris [12]
  Emetic episodes: 0
[3]
  ED50: > 40 mg/kg
Mustela putorius furo [4]
  Emetic episodes: 0
Mustela putorius furo [14]
  Protection: 62%
[5]
  ED50: > 3 mg/kg
Mustela putorius furo [15]
  Emetic episodes: 2.7

## CCN(CC)CCNC(=O)c1cc(Cl)c(N)cc1OCC(C)=O
D(2) dopamine receptor
  IC50: > 1000 nM
Canis familiaris [16]
  Protection: 60%
[1]
  ED50: > 40 mg/kg
Mustela putorius furo [2]
  Protection: 90%
Canis familiaris [10]
  Protection: 92%
Mustela putorius furo [11]
  Protection: 38%
Canis familiaris [17]
  Emetic episodes: 5
Canis familiaris [12]
  Emetic episodes: 1.5
Canis familiaris [8]
  Protection: 96%
[3]
  ED50: > 40 mg/kg
Mustela putorius furo [4]
  Emetic episodes: 0.7
Mustela putorius furo [13]
  Emetic episodes: 4.5
Mustela putorius furo [14]
  Protection: 44%
[5]
  ED50: > 3 mg/kg
Canis familiaris [9]
  Emetic episodes: 0.5
Mustela putorius furo [15]
  Emetic episodes: 4

## CCN(CC)CCNC(=O)c1cc(Cl)c(N)cc1OC1CCCC[C@H]1OC (stereo not given in full)
D(2) dopamine receptor
  IC50: > 1000 nM
Canis familiaris [16]
  Protection: 70%
[1]
  ED50: > 40 mg/kg
Mustela putorius furo [2]
  Protection: 82%
Canis familiaris [10]
  Protection: 100%
Mustela putorius furo [11]
  Protection: 49%
Canis familiaris [17]
  Emetic episodes: 3.5
Canis familiaris [12]
  Emetic episodes: 0
[3]
  ED50: > 40 mg/kg
Mustela putorius furo [4]
  Emetic episodes: 1.3
Mustela putorius furo [13]
  Emetic episodes: 1.7
Mustela putorius furo [14]
  Protection: 77%
[5]
  ED50: > 3 mg/kg
Mustela putorius furo [15]
  Emetic episodes: 3.7
